Assay results from ChEMBL document CHEMBL5252539, “In vitro biological evaluation of new antimycobacterial salicylanilide-tuftsin conjugates” (Eur J Med Chem, 2017).
In brackets after ≈: the same amount, converted by molar mass. Activity calls are given as the source filed them. No cut-off for these calls is given here. *1 amine or outer side, *2 acyl side, *3 side chain or, on linkers, in order; H or OH if unused. Where a SMILES comes first, the peptide text is derived from it. [ ]: non-standard residue; d: D form. The star is where a group is joined. X2 = C/C(=N\OCC(=O)*)c1ccc(NC(=O)c2cc(Br)ccc2O)cc1; X1 = C/C(=N\OCC(=O)[*:2])c1ccc(N[*:1])cc1; Benzoyl(5-Br-2-OH) = O=C(c1cc(Br)ccc1O)*; Palmitoyl = CCCCCCCCCCCCCCCC(=O)*; X3 = O=C(c1cc(Cl)ccc1O)*

Columns and labels:
[1] = tested on: Mycobacterium tuberculosis; experiment: Antimycobacterial activity against Mycobacterium tuberculosis H37Rv ATCC 27294 assessed as reduction in bacterial growth after 28 days by serial dilution method; assay type: functional; settings: H37Rv ATCC 27294, 672 h, time 28 day
Method in brief: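 Broth MIC in Sula semisynthetic medium, pH 6.5; 4-week incubation, with 21-day values […] where indicated. Drug-free inoculated bacteria served as growth control. MIC also expressed as drug content (µg/mL) = MIC (µM) × average SAL molar mass × number of SAL per conjugate / 1000.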

[2] = tested on: Mycobacteroides abscessus; experiment: Antimycobacterial activity against Mycobacterium abscessus ATCC 19977 assessed as reduction in bacterial growth after 7 days by serial dilution method; assay type: functional; settings: ATCC 19977, 168 h, time 7 day
Method in brief: (§1)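 MIC determined in Sula semisynthetic medium, pH 6.5, 1 week incubation. Growth inhibition confirmed by plating on Löwenstein-Jensen solid medium and counting CFU. Bacteria inoculated without drug served as growth control.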

[3] = tested on: Mycobacterium tuberculosis; experiment: Antimycobacterial activity against Mycobacterium tuberculosis H37Rv ATCC 27294 assessed as reduction in colony forming unit after 28 days by serial dilution method; assay type: functional, organism-based; settings: time 28.0 day
Method in brief: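 After the 4-week MIC incubation in Sula semisynthetic medium (pH 6.5), growth inhibition confirmed by plating on Löwenstein-Jensen solid medium and counting colony forming units.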

[4] = tested on: Mycobacteroides abscessus; experiment: Antimycobacterial activity against Mycobacterium abscessus ATCC 19977 assessed as reduction in colony forming unit after 7 days by serial dilution method; assay type: functional, organism-based; settings: time 7.0 day; method in brief: as §1
MONO-MAC-6 = experiment: Cytostatic activity against human MONO-MAC-6 cells assessed as reduction in cell viability incubated for 24 hrs by MTT assay; assay type: functional, cell-based; settings: MONO-MAC-6, 24 h
Method in brief: (§2)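 MTT viability assay after 24 h exposure of MonoMac6 human monocytic cells or HepG2 human hepatocellular carcinoma cells. Top concentration 200 μM. IC50 taken from dose-response curves as the concentration reducing viability to 50% of maximal.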

HepG2 = experiment: Cytostatic activity against human HepG2 cells assessed as reduction in cell viability incubated for 24 hrs by MTT assay; assay type: functional, cell-based; settings: HepG2, 24 h; method in brief: as §2
[5] = Selectivity index, ratio of IC50 for cytostatic activity against human MONO-MAC-6 cells to MIC for antimycobacterial activity against Mycobacterium tuberculosis H37Rv ATCC 27294; assay type: toxicity, cell-based; settings: read-out: Selectivity Index
Method in brief: (§3)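 MTT assay on MonoMac6 or HepG2 cells after 24 h exposure, top concentration 200 µM. SI = IC50 (µM)/MIC (µM) against H37Rv from the 4-week Sula medium assay.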

[6] = Selectivity index, ratio of IC50 for cytostatic activity against human HepG2 cells to MIC for antimycobacterial activity against Mycobacterium tuberculosis H37Rv ATCC 27294; assay type: toxicity, cell-based; settings: read-out: Selectivity Index; method in brief: as §3
[7] = tested on: Mycobacterium tuberculosis; experiment: […] antimycobacterial activity against Mycobacterium tuberculosis H37Rv ATCC 27294 infected in human MONO-MAC-6 cells assessed as reduction in colony forming unit at 125 uM for 6 days by colony counting based analysis; assay type: functional, organism-based; settings: time 6.0 day
Method in brief: (§4)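 MonoMac6 monolayers infected with H37Rv, then treated with compound at 125 or 250 µM for 3 days. Treatment repeated with fresh compound solution for another 3 days. Intracellular bacteria quantified as CFU against untreated infected cells.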

[8] = tested on: Mycobacterium tuberculosis; experiment: […] antimycobacterial activity against Mycobacterium tuberculosis H37Rv ATCC 27294 infected in human MONO-MAC-6 cells assessed as reduction in colony forming unit at 250 uM for 6 days by colony counting based analysis; assay type: functional, organism-based; settings: time 6.0 day; method in brief: as §4
[9] = Stability in rat liver lysosomal homogenate assessed as drug degradation at 50 uM and measured upto 24 hrs by HPLC-MS analysis; assay type: ADME, subcellular, Lysosome; settings: tissue homogenate
Method in brief: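 Conjugates incubated in rat liver lysosomal homogenate. Reaction mixtures sampled at 5 min, 1 h, 2 h, 4 h, 8 h and 24 h and analysed by HPLC-MS (chromatograms and mass spectra) to identify intact conjugate, fragments and cleavage sites.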

Compound	MIC [1]	MIC [2]	Activity [3]	Activity [4]	IC50 (MONO-MAC-6)	IC50 (HepG2)	selectivity ratio [5]	selectivity ratio [6]	Activity [7]	Activity [8]	Stability [9]
C/C(=N\OCC(=O)NCCCC[C@H](NC(=O)[C@@H]1CCCN1C(=O)[C@H](CCCCN)NC(=O)[C@@H](NC(=O)CNC(=O)[C@H](CCCCNC(=O)CO/N=C(\C)c1ccc(NC(=O)c2cc(Br)ccc2O)cc1)NC(=O)[C@@H]1CCCN1C(=O)[C@H](CCCCN)NC(=O)[C@@H](NC(=O)[C@H](CCCNC(=N)N)NC(=O)[C@@H]1CCCN1C(=O)[C@H](CCCCN)NC(=O)[C@@H](N)[C@@H](C)O)[C@@H](C)O)[C@@H](C)O)C(=O)NCC(=O)O)c1ccc(NC(=O)c2cc(Br)ccc2O)cc1 (H-TKPRTKPK(X2)GTKPK(X2)G-OH)	34.8 µM (≈ 80.1 µg/mL)	86.9 µM (≈ 200 µg/mL)	Active	Active	101 µM	95.2 µM	2.9	2.7	Active	Active	–
C/C(=N\OCC(=O)N[C@H](C(=O)N[C@@H](CCCCN)C(=O)N1CCC[C@H]1C(=O)N[C@@H](CCCCN)C(=O)NCC(=O)O)[C@@H](C)O)c1ccc(NC(=O)c2cc(Br)ccc2O)cc1 ({Benzoyl(5-Br-2-OH)}-[X1]TKPKG-OH)	65.3 µM (≈ 60 µg/mL)	218 µM (≈ 200 µg/mL)	Active	Active	> 200 µM	191 µM	> 3.1	2.9	Active	Active	Unstable
C/C(=N\OCC(=O)NCC(=O)N[C@@H](Cc1ccccc1)C(=O)N[C@@H](CC(C)C)C(=O)NCC(=O)N[C@H](C(=O)N[C@@H](CCCCN)C(=O)N1CCC[C@H]1C(=O)N[C@@H](CCCCN)C(=O)NCC(=O)O)[C@@H](C)O)c1ccc(NC(=O)c2cc(Br)ccc2O)cc1 ({Benzoyl(5-Br-2-OH)}-[X1]GFLGTKPKG-OH)	46.4 µM (≈ 60 µg/mL)	155 µM (≈ 200 µg/mL)	Active	Active	> 200 µM	58 µM	> 4.3	1.3	inactive	Active	–
C/C(=N\OCC(=O)NCC(=O)N[C@@H](Cc1ccccc1)C(=O)N[C@@H](CC(C)C)C(=O)NCC(=O)N[C@H](C(=O)N[C@@H](CCCCN)C(=O)N1CCC[C@@H]1C(=O)N[C@H](CCCNC(=N)N)C(=O)O)[C@@H](C)O)c1ccc(NC(=O)c2cc(Br)ccc2O)cc1	–	–	Active	Active	–	–	–	–	Active	Active	–
C/C(=N\OCC(=O)NCC(=O)N[C@@H](Cc1ccccc1)C(=O)N[C@@H](CC(C)C)C(=O)NCC(=O)N[C@H](C(=O)N[C@@H](CCCCN)C(=O)N1CCC[C@H]1C(=O)N[C@@H](CCCCN)C(=O)NCC(N)=O)[C@@H](C)O)c1ccc(NC(=O)c2cc(Br)ccc2O)cc1 ({Benzoyl(5-Br-2-OH)}-[X1]GFLGTKPKG-NH2)	31 µM (≈ 40.1 µg/mL)	155 µM (≈ 200 µg/mL)	Active	Active	> 200 µM	163 µM	> 6.5	5.3	Active	Active	Unstable
C/C(=N\OCC(=O)N[C@H](C(=O)N[C@@H](CCCCN)C(=O)N1CCC[C@H]1C(=O)N1CCC[C@@H]1C(=O)N[C@H](CCCNC(=N)N)C(=O)O)[C@@H](C)O)c1ccc(NC(=O)c2cc(Br)ccc2O)cc1	–	–	Active	Active	–	–	–	–	Active	Active	–
C/C(=N\OCC(=O)NCC(=O)N[C@@H](Cc1ccccc1)C(=O)N[C@@H](CC(C)C)C(=O)NCC(=O)N[C@H](C(=O)N[C@@H](CCCCN)C(=O)N1CCC[C@@H]1C(=O)N1CCC[C@H]1C(=O)N[C@H](CCCNC(=N)N)C(=O)O)[C@@H](C)O)c1ccc(NC(=O)c2cc(Br)ccc2O)cc1	–	–	Active	Active	–	–	–	–	inactive	Active	–
C/C(=N\OCC(=O)N[C@H](C(=O)N[C@@H](CCCCN)C(=O)N1CCC[C@H]1C(=O)N[C@@H](CCCNC(=N)N)C(=O)O)[C@@H](C)O)c1ccc(NC(=O)c2cc(Br)ccc2O)cc1 ({Benzoyl(5-Br-2-OH)}-[X1]TKPR-OH)	45 µM (≈ 40 µg/mL)	225 µM (≈ 200 µg/mL)	Active	Active	> 200 µM	> 200 µM	> 4.4	> 4.4	Active	Active	Unstable
CCCCCCCCCCCCCCCC(=O)NCCCC[C@H](NC(=O)[C@@H]1CCCN1C(=O)[C@H](CCCCN)NC(=O)[C@@H](NC(=O)CO/N=C(\C)c1ccc(NC(=O)c2cc(Cl)ccc2O)cc1)[C@@H](C)O)C(=O)NCC(=O)N[C@H](C(=O)N[C@@H](CCCCN)C(=O)N1CCC[C@H]1C(=O)N[C@@H](CCCCN)C(=O)NCC(=O)N[C@H](C(=O)N[C@@H](CCCCN)C(=O)N1CCC[C@H]1C(=O)N[C@@H](CCCCN)C(=O)NCC(=O)N[C@H](C(=O)N[C@@H](CCCCN)C(=O)N1CCC[C@H]1C(=O)N[C@@H](CCCCN)C(=O)NCC(N)=O)[C@@H](C)O)[C@@H](C)O)[C@@H](C)O (X3-[X1]TKPK(Palmitoyl)GTKPKGTKPKGTKPKG-NH2)	94.5 µM (≈ 250 µg/mL)	75.6 µM (≈ 200 µg/mL)	Active	Active	16.8 µM	42.9 µM	0.2	0.5	Active	Active	–
C/C(=N\OCC(=O)N[C@H](C(=O)N[C@@H](CCCCN)C(=O)N1CCC[C@H]1C(=O)N1CCC[C@H]1C(=O)N[C@@H](CCCNC(=N)N)C(=O)O)[C@@H](C)O)c1ccc(NC(=O)c2cc(Br)ccc2O)cc1	–	–	–	–	> 200 µM	> 200 µM	> 9.9	> 9.9	–	–	Unstable
C/C(=N\OCC(=O)N[C@H](C(=O)N[C@@H](CCCCN)C(=O)N1CCC[C@H]1C(=O)N[C@@H](CCCCN)C(=O)NCC(=O)N[C@H](C(=O)N[C@@H](CCCCN)C(=O)N1CCC[C@H]1C(=O)N[C@@H](CCCCN)C(=O)NCC(=O)N[C@H](C(=O)N[C@@H](CCCCN)C(=O)N1CCC[C@H]1C(=O)N[C@@H](CCCCN)C(=O)NCC(=O)N[C@H](C(=O)N[C@@H](CCCCN)C(=O)N1CCC[C@H]1C(=O)N[C@@H](CCCCN)C(=O)NCC(N)=O)[C@@H](C)O)[C@@H](C)O)[C@@H](C)O)[C@@H](C)O)c1ccc(NC(=O)c2cc(Cl)ccc2O)cc1 (X3-[X1]TKPKGTKPKGTKPKGTKPKG-NH2)	83 µM (≈ 200 µg/mL)	41.5 µM (≈ 99.9 µg/mL)	Active	Active	> 200 µM	> 200 µM	> 2.4	> 2.4	Active	Active	–
